Shown are actives, neighbours in structure and some others; about 5.9% of the full set was active somewhere.
Pf Dd2 inh = inhibitors of Plasmodium falciparum Dd2 growth; P. falciparum Dd2 growth, SYBR Green, 72 h; stronger effect = lower value; activity change, % at 10 µM; actives 2.3% (n = 94,000); in the data active means activity change below about -80%; inconclusive means no clear call, values can overlap the other calls
IDH1 R132H inh = blocks human IDH1 R132H reductase activity; O75874; actives 0.18% (n = 70,000); inhibition, % at 10 µM; diaphorase/resazurin fluorescence, 60 min; in the data active means inhibition above about 34%; inconclusive means no clear call, values can overlap the other calls; inactive means below about 11%;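 further: 0% = DMSO and 100% = no enzyme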
T cruzi growth-1 = inhibitors of T. cruzi proliferation. actives 5.9% (n = 77,000). T. cruzi beta-gal in NIH3T3, GalScreen luminescence, 90 h. AID 624255. inhibition, % at 8.34 µM;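 active means mean inhibition above about 93%, with at least 55% of replicates each passing it, limit read from the data, passing the limit was not always enough; inconclusive means only one of those two conditions holds; inactive means neither condition holds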
GASC1 inh = KDM4C (human) demethylase inhibition; Q9H3R0; GST-KDM4C 2-372, H3K9me3 peptide, LANCE TR-FRET; inhibition, % at 12.5 µM; actives 0.15% (n = 96,000);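 active means mean replicate inhibition above about 25%, with at least 55% of replicates also reaching it, limit read from the data, passing the limit was not always enough; inconclusive means only one of those two conditions met; inactive means neither condition met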
Target sequence (Q9H3R0 2-372 limits assumed): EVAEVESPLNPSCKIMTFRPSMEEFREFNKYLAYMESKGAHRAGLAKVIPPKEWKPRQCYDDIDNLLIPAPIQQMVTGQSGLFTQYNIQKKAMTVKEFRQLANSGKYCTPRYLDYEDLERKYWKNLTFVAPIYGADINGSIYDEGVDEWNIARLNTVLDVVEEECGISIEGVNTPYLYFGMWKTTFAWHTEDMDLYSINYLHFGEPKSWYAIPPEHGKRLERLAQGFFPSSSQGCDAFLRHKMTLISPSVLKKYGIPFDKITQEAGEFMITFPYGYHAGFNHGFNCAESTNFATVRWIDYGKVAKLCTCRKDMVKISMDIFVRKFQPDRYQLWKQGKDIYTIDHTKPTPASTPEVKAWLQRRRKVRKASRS
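Test system: N-terminal GST-fused human GASC-1 (KDM4C) fragment, residues 2-372; quantity: GASC-1 enzyme at 10 nM final in reaction; dosing: single dose; schedule: 30 min demethylation and 1 h detection at room temperature; signal: LANCE TR-FRET, excitation 340 nm, emissions 618 and 671 nm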
T cruzi growth-2 = Trypanosoma cruzi proliferation inhibition; shares compounds with T cruzi growth-1; inhibition, % at 8.35 µM; AID 651739; T. cruzi beta-gal in NIH3T3, GalScreen luminescence, 90 h; actives 72% (n = 5,600);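 active means mean replicate inhibition above about 95% and at least 55% of replicates individually reaching it, limit read from the data; inconclusive means only one of the two criteria is met; inactive means neither criterion is met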
T cruzi growth-3 = inhibitors of T. cruzi proliferation; inhibition, % at 2.09 µM; actives 21% (n = 5,600); T. cruzi beta-gal in NIH3T3, GalScreen luminescence, 90 h; shares compounds with T cruzi growth-1;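 active means mean inhibition above about 95%, with at least 55% of replicates also reaching it, limit read from the data; inconclusive means meets just one of the two conditions; inactive means meets neither condition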;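 further: plate controls were neutral control median for no effect and positive control median for full effect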
NIH3T3 tox = NIH/3T3 (mouse) viability loss; AID 651742; NIH/3T3 viability, CellTiter-Glo ATP luminescence, 90 h; shares compounds with T cruzi growth-1; cytotoxicity (signal decrease), % at 8.35 µM; actives 14% (n = 5,600);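 active means mean signal decrease across replicates above about 35% based on untreated-well scatter, with enough replicates individually passing, limit read from the data; inconclusive means no rule stated though some were filed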;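 further: 0% = median of neutral control wells and 100% = median of positive control wells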
3T3 cytotox 2 = kills mouse NIH/3T3 fibroblasts; shares compounds with T cruzi growth-1; NIH/3T3 viability, CellTiter-Glo ATP luminescence, 90 h; inhibition, % at 24.9 µM; actives 56% (n = 5,600);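 active means mean loss of cell viability signal at or above a set limit, and enough replicates individually reaching it; inconclusive means meets only the mean limit or only the replicate share; inactive means meets neither condition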;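 further: 0% = median of neutral control wells and 100% = median of positive control wells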
An asterisk follows results filed as active.

For O=[N+]([O-])c1ccc(NC(=S)NCCCn2ccnc2)cc1 the results were IDH1 R132H inh 14.
For Cn1cnc(CCNC(=O)C[C@@H]2CC[C@@H]3[C@H](COC[C@H](O)CN3C(=O)Nc3ccc(C(F)(F)F)cc3)O2)c1 the results were Pf Dd2 inh -16, T cruzi growth-1 107*, GASC1 inh -1, T cruzi growth-2 45, T cruzi growth-3 -42, NIH3T3 tox 19 and 3T3 cytotox 2 24.
C[C@@H]1CN([C@@H](C)CO)S(=O)(=O)c2ccc(-c3ccccc3)cc2O[C@H]1CN(C)C(=O)C1CCCCC1 was read as Pf Dd2 inh -50, T cruzi growth-1 inconclusive, GASC1 inh -2, T cruzi growth-2 97*, T cruzi growth-3 53, NIH3T3 tox 34 and 3T3 cytotox 2 0.
Screening O=C(CSc1nc2ccccc2c(=O)n1-c1ccccc1)Nc1ccc(Br)cc1Cl returned IDH1 R132H inh 0.
Cc1ccc(S(=O)(=O)N(C)CC(=O)Nc2ccc(C)c(C)c2)cc1 was read as IDH1 R132H inh -1.
`CO[C@@H]1CN(C)C(=O)c2cc(NS(=O)(=O)c3cccc(F)c3)ccc2OC[C@@H](C)N(Cc2cc(F)ccc2F)C[C@H]1C` gave Pf Dd2 inh -70, IDH1 R132H inh 0, T cruzi growth-1 inconclusive, GASC1 inh 1, T cruzi growth-2 103*, T cruzi growth-3 inconclusive, NIH3T3 tox -28 and 3T3 cytotox 2 15.
`CC(C)CC#Cc1cnc2c(c1)C(=O)N([C@@H](C)CO)C[C@@H](C)[C@@H](CN(C)S(=O)(=O)c1ccccc1)O2` gave Pf Dd2 inh -27, IDH1 R132H inh 0, T cruzi growth-1 60 and GASC1 inh -2.
For Cc1ccc(S(=O)(=O)N(C)C[C@H]2OCCCC[C@@H](C)Oc3ccc(NS(=O)(=O)c4cccs4)cc3C(=O)N([C@H](C)CO)C[C@H]2C)cc1 the results were Pf Dd2 inh -69, T cruzi growth-1 inconclusive, GASC1 inh 0, T cruzi growth-2 90, T cruzi growth-3 31, NIH3T3 tox -29 and 3T3 cytotox 2 -39.
For CCOc1ccccc1NC(=O)Cn1cnc2scc(-c3ccc(Cl)cc3)c2c1=O the results were IDH1 R132H inh 0.
For Cc1ccc(S(=O)(=O)N(C)C[C@H]2Oc3cc(-c4cccc(F)c4)ccc3S(=O)(=O)N([C@H](C)CO)C[C@@H]2C)cc1 the results were Pf Dd2 inh -67, IDH1 R132H inh 0, T cruzi growth-1 126*, GASC1 inh -2, T cruzi growth-2 105*, T cruzi growth-3 79, NIH3T3 tox 36* and 3T3 cytotox 2 27.
`CN1c2ccc(-c3ccc(F)cc3)cc2[C@@H]2[C@@H](CCN2C(=O)c2ccccn2)[C@H]1CO` gave Pf Dd2 inh -7, T cruzi growth-1 35 and GASC1 inh 2.
`CC(C)(C)c1cc(C(F)(F)F)c(C#N)c(SCC(=O)Nc2cccc(F)c2)n1` gave IDH1 R132H inh 0.
`C[C@@H]1CCCCO[C@@H](CN(C)Cc2ccccc2)[C@@H](C)CN([C@@H](C)CO)C(=O)c2cc(NC(=O)Nc3ccc(C(F)(F)F)cc3)ccc2O1` gave Pf Dd2 inh -62, IDH1 R132H inh 0, T cruzi growth-1 86 and GASC1 inh -2.
`COc1ccc(-c2ccc([C@H]3[C@H](C#N)N(C(=O)C4CCCC4)[C@H]3CO)cc2)cc1` gave Pf Dd2 inh -26, T cruzi growth-1 100*, GASC1 inh -5, T cruzi growth-2 91, T cruzi growth-3 52, NIH3T3 tox 17 and 3T3 cytotox 2 20.
Screening COCC(=O)N1CCCCN2[C@H](C1)[C@@H](c1ccc(-c3ccc(C)cc3)cc1)[C@@H]2CO returned Pf Dd2 inh 8, T cruzi growth-1 -9 and GASC1 inh 0.
`C[C@H](CO)N1C[C@H](C)[C@@H](CN(C)C(=O)C2CC2)OCc2ccccc2-c2c(n(C)c3ccccc23)C1=O` gave Pf Dd2 inh -22, T cruzi growth-1 89 and GASC1 inh 1.
`C[C@H]1CCCCO[C@H](CN(C)Cc2ccc(C(F)(F)F)cc2)[C@@H](C)CN([C@@H](C)CO)C(=O)c2cc(NC(=O)NC3CCCCC3)ccc2O1` gave Pf Dd2 inh 5, IDH1 R132H inh 2, T cruzi growth-1 64 and GASC1 inh 0.
Cc1ccc(Cl)c(OCC(=O)Nc2sc(C)c(C)c2C(N)=O)c1 was read as IDH1 R132H inh 0.
`Cc1ccc(S(=O)(=O)Nc2ccc3c(c2)C(=O)N([C@@H](C)CO)C[C@@H](C)[C@@H](CN(C)CC2CC2)OCCCC[C@@H](C)O3)cc1` gave Pf Dd2 inh -28, T cruzi growth-1 inconclusive, T cruzi growth-2 81, T cruzi growth-3 26, NIH3T3 tox -13 and 3T3 cytotox 2 -14.
COc1cc([N+](=O)[O-])ccc1NC(=S)Nc1nn(Cc2ccc(Cl)cc2Cl)cc1Cl was read as IDH1 R132H inh 2.
Screening Cc1cc2nc(-c3ccc(NC(=O)COc4ccc([N+](=O)[O-])cc4)cc3)oc2cc1C returned IDH1 R132H inh 0.
O=S(=O)(c1ccccc1)N1CC[C@@H]2[C@H](CO)Nc3ccc(-c4ccccc4F)cc3[C@@H]21 was read as Pf Dd2 inh 27, T cruzi growth-1 109*, GASC1 inh -3, T cruzi growth-2 90, T cruzi growth-3 97*, NIH3T3 tox 23 and 3T3 cytotox 2 52*.
Cn1c(SCC(=O)Nc2ccc(Br)cc2Cl)nnc1-c1ccncc1 was read as IDH1 R132H inh 0.
`Cc1ccc(S(=O)(=O)N(C)C[C@@H]2Oc3cc(-c4cccc(F)c4)ccc3S(=O)(=O)N([C@H](C)CO)C[C@H]2C)cc1` gave Pf Dd2 inh -58, IDH1 R132H inh 0, T cruzi growth-1 104*, GASC1 inh -2, T cruzi growth-2 92, T cruzi growth-3 78, NIH3T3 tox 69* and 3T3 cytotox 2 47*.
For O=C(Nc1ccccc1)N1CCCCN2[C@H](CO)[C@H](c3ccc(-c4ccncc4)cc3)[C@H]2C1 the results were Pf Dd2 inh -13, T cruzi growth-1 96*, GASC1 inh -1, T cruzi growth-2 94, T cruzi growth-3 65, NIH3T3 tox -27 and 3T3 cytotox 2 -4.
CCCC#Cc1ccc2c(c1)O[C@@H](CN(C)Cc1cccnc1)[C@@H](C)CN([C@H](C)CO)S2(=O)=O was read as Pf Dd2 inh 15, IDH1 R132H inh 15, T cruzi growth-1 109*, GASC1 inh 2, T cruzi growth-2 101*, T cruzi growth-3 96*, NIH3T3 tox inconclusive and 3T3 cytotox 2 29*.
